Screens (PubChem BioAssay)
IMP-1 inh: blocks Pseudomonas aeruginosa IMP-1 metallo-beta-lactamase; purified IMP-1, nitrocefin hydrolysis, epi-absorbance fluorescence; inhibition, % at 5.6 µM; 290,000 compounds, 0.45% hits; AID 1556;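 active = inhibition above the mean plus 3 SD of all compounds in the same screening run, cut at about 4.5% in these data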;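 also: 0% = IMP-1 with DMSO and 100% = DMSO wells lacking enzyme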
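system = purified recombinant IMP-1 beta-lactamase | amount = 0.2 nM IMP-1, as dispensed | medium = HEPES buffer pH 7.1 with ZnSO4 and Brij 35 | times = 25 °C, 15 min preincubation, 25 min reaction | detection = plate fluorescence quenching by hydrolysis product, ex 480/em 530 nm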
VIM-2 inhibitor: blocks Pseudomonas aeruginosa VIM-2 metallo-beta-lactamase | 290,000 compounds, 0.89% hits | inhibition, % at 5.6 µM | AID 1527 | purified VIM-2, nitrocefin hydrolysis, epi-absorbance fluorescence;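 active = inhibition above the mean of all tested compounds plus 3 SD, cutoff set per screening run, cut at about 7.5% in these data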;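 also: red hydrolysis product quenches plate fluorescence so inhibitors raise well fluorescence; 0% = enzyme with DMSO and 100% = DMSO without enzyme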
CTSL1 counter-1: counter-screen for PFM18AAP inhibitors: inhibitors of F. hepatica cathepsin L1 | recombinant F. hepatica cathepsin L1, Z-Leu-Arg-MCA fluorescence | inhibition, % at 5.96 µM | 300,000 compounds, 0.49% hits;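 active = inhibition above the mean of all tested compounds plus 3 SD, set per screening campaign, cut at about 17% in these data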;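 also: 0% = plate median of test compound wells and 100% = 1 µM Z-Phe-Ala-diazomethylketone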
PfM18AAP inh-1: blocks P. falciparum M18 aspartyl aminopeptidase; inhibition, % at 7.35 µM; 290,000 compounds, 1.2% hits; recombinant PfM18AAP, H-Glu-NHMec fluorogenic cleavage;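 active = inhibition above the campaign mean inhibition over all tested compounds plus 3 SD, cut at about 28% in these data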;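 also: 0% = plate median of test compound wells and 100% = 2 mM ZnCl2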
PfM18AAP inh-2: PfM18AAP inhibition, confirmation; shares compounds with PfM18AAP inh-1; recombinant PfM18AAP, H-Glu-NHMec fluorogenic cleavage; inhibition, % at 7.35 µM; 2,400 compounds, 28% hits;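 active = mean inhibition over replicate wells above the hit cutoff set for the earlier primary screen, cut at about 29% in these data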;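 also: 0% = median of test compound wells and 100% = 2 mM ZnCl2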
CTSL1 counter-2: counter-screen for PFM18AAP inhibitors: confirmation of human cathepsin L inhibitors. shares compounds with PfM18AAP inh-1. purified cathepsin L1, Z-Leu-Arg-MCA fluorescence. inhibition, % at 5.96 µM. 2,400 tested, under 10 active;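 active = average inhibition across replicates above the hit cutoff set in the earlier primary screen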;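 also: 0% = median of test compound wells and 100% = Z-Phe-Ala-diazomethylketone 1 µM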
Target sequence (P07711 whole entry, looked up): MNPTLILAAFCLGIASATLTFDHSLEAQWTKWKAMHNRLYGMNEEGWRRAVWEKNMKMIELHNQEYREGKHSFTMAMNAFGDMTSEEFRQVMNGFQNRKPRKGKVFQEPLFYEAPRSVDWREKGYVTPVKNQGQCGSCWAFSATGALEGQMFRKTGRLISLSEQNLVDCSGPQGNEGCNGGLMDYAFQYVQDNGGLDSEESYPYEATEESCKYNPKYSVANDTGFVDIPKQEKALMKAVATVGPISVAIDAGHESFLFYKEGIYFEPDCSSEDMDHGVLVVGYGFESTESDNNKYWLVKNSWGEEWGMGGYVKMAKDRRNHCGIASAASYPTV
The depositor's hits bear a star. Hits are enriched below; roughly 2.7% of the tested compounds scored in any of these assays.

Screening COc1ccc(NC(=S)Nn2cnnc2)cc1OC returned IMP-1 inh -1, VIM-2 inhibitor 3, CTSL1 counter-1 6, PfM18AAP inh-1 79*, PfM18AAP inh-2 76* and CTSL1 counter-2 0.
COC(=O)Nc1nc(Sc2ncc(C(F)(F)F)cc2Cl)n[nH]1 was read as IMP-1 inh -1, VIM-2 inhibitor -2, CTSL1 counter-1 -5, PfM18AAP inh-1 69*, PfM18AAP inh-2 70* and CTSL1 counter-2 -1.
Screening CC(=O)Oc1ccc2c(=O)c(Oc3ccccc3)c(C)oc2c1OC(C)=O returned IMP-1 inh -2, VIM-2 inhibitor 2, CTSL1 counter-1 -4, PfM18AAP inh-1 44*, PfM18AAP inh-2 19 and CTSL1 counter-2 -7.
CCn1c(=O)c2cc(C(=O)Nc3ccc(OC)cc3OC)sc2c2ccccc21 was read as IMP-1 inh -1, VIM-2 inhibitor 0, CTSL1 counter-1 1 and PfM18AAP inh-1 -6.
`O=C(NCC1CCCO1)c1ccc2c(c1)N(Cc1ccccc1)C(=O)CS2=O` (configuration not stated) gave IMP-1 inh -2, VIM-2 inhibitor 1, CTSL1 counter-1 0, PfM18AAP inh-1 42*, PfM18AAP inh-2 -63 and CTSL1 counter-2 -5.
Cc1cc(=O)[nH]c2c(N=Nc3ccc(O)cc3)c(N)nn12 was read as IMP-1 inh 6.4*, VIM-2 inhibitor 2, PfM18AAP inh-1 61*, PfM18AAP inh-2 62* and CTSL1 counter-2 6.
For O=c1c2c([N+](=O)[O-])cc([N+](=O)[O-])cc2sn1-c1ccc(Br)cc1 the results were IMP-1 inh -4, VIM-2 inhibitor -3, CTSL1 counter-1 5 and PfM18AAP inh-1 25.
`CCC(=O)Nc1ccc(NC(=O)c2cccc3ccccc23)cc1` gave IMP-1 inh -1, VIM-2 inhibitor -2, CTSL1 counter-1 2 and PfM18AAP inh-1 -1.
c1ccc(-c2ccc(-c3cn4c(n3)CCC4)cc2)cc1 was read as IMP-1 inh -4, VIM-2 inhibitor -2, CTSL1 counter-1 0 and PfM18AAP inh-1 1.
`O=C(CCN1CCN(c2ccccc2)CC1)NNC(=S)Nc1ccccc1Cl` gave IMP-1 inh -4, VIM-2 inhibitor -3, CTSL1 counter-1 -3 and PfM18AAP inh-1 14.
`O=C(CSc1ccc2nnc(-c3ccccn3)n2n1)NCc1ccco1` gave IMP-1 inh -6, VIM-2 inhibitor -1, CTSL1 counter-1 3 and PfM18AAP inh-1 12.
CCc1nn(C(C)C(=O)N2CCN(c3ccc(OC)cc3)CC2)c(=O)c2cc3occc3n12 (configuration not stated) was read as IMP-1 inh -2, VIM-2 inhibitor 1, CTSL1 counter-1 -2 and PfM18AAP inh-1 -3.
For CCC1CCCCN1Cc1ccc(N)cc1 (configuration not stated) the results were IMP-1 inh -2, VIM-2 inhibitor -3, CTSL1 counter-1 -1 and PfM18AAP inh-1 2.
For O=C1CSC(=S)N1/N=C/c1cccc(C(F)(F)F)c1 the results were IMP-1 inh 8.9*, VIM-2 inhibitor -2, CTSL1 counter-1 5, PfM18AAP inh-1 40*, PfM18AAP inh-2 -6 and CTSL1 counter-2 -4.
For CC1(C)CC(CC(=O)NNc2nc(-c3ccccc3)cs2)C(=O)O1 (configuration not stated) the results were IMP-1 inh -4, VIM-2 inhibitor -2, CTSL1 counter-1 7, PfM18AAP inh-1 34*, PfM18AAP inh-2 -1 and CTSL1 counter-2 -7.
Screening O=C(COC(=O)c1ccc(Cl)nc1)NCCC1=CCCCC1 returned IMP-1 inh -3, VIM-2 inhibitor -3, CTSL1 counter-1 -3 and PfM18AAP inh-1 -2.
`O=C(Nc1ccc(F)cc1F)c1cc(-c2ccc3c(c2)OCO3)on1` gave IMP-1 inh -1, VIM-2 inhibitor 0, CTSL1 counter-1 1 and PfM18AAP inh-1 -1.
COC(=O)c1sc(S(=O)(=O)Nc2ccc(Br)cc2)c(C(=O)OC)c1C was read as IMP-1 inh 1, VIM-2 inhibitor 0, CTSL1 counter-1 0 and PfM18AAP inh-1 7.
Screening CCN(CC)c1ccc(C=Nc2ccccc2)c(O)c1 returned IMP-1 inh -2, VIM-2 inhibitor 3, CTSL1 counter-1 2 and PfM18AAP inh-1 3.
Screening O=C(O)c1ccccc1-c1ccccc1C(=O)NNc1ccc([N+](=O)[O-])cc1 returned IMP-1 inh 0, VIM-2 inhibitor 2, CTSL1 counter-1 12, PfM18AAP inh-1 53*, PfM18AAP inh-2 22 and CTSL1 counter-2 0.
`O=C(NNC(=O)C1CCN(S(=O)(=O)c2ccccc2)CC1)c1ccccc1O` gave IMP-1 inh -4, VIM-2 inhibitor -4, CTSL1 counter-1 -2, PfM18AAP inh-1 40*, PfM18AAP inh-2 -8 and CTSL1 counter-2 -7.
Screening O=C(CC1CCCC1)Nc1ccc2c(c1)CCC2 returned IMP-1 inh 1, VIM-2 inhibitor -6, CTSL1 counter-1 -4, PfM18AAP inh-1 46*, PfM18AAP inh-2 -30 and CTSL1 counter-2 -5.
For CC(C)[C@H](NC(=O)c1nn(Cc2ccccc2)c(=O)c2ccccc12)C(=O)O the results were IMP-1 inh -3, VIM-2 inhibitor -1, CTSL1 counter-1 -2, PfM18AAP inh-1 36*, PfM18AAP inh-2 -41 and CTSL1 counter-2 2.
`O=C(O)c1ccc(N/N=C/c2c(F)cccc2Cl)cc1` gave IMP-1 inh -1, VIM-2 inhibitor -2, CTSL1 counter-1 1, PfM18AAP inh-1 39*, PfM18AAP inh-2 -9 and CTSL1 counter-2 5.
Fc1ccc(Nc2cccc3nccnc23)cc1 was read as IMP-1 inh -4, VIM-2 inhibitor 0, CTSL1 counter-1 -1 and PfM18AAP inh-1 2.
O=c1[nH]nc(CNc2ccc(O)cc2)c2ccccc12 was read as IMP-1 inh -3, VIM-2 inhibitor 0, CTSL1 counter-1 -8, PfM18AAP inh-1 35*, PfM18AAP inh-2 -18 and CTSL1 counter-2 0.
N#Cc1c2n(c(=S)n(-c3ccccc3)c1=O)CCCCC2 was read as IMP-1 inh 0, VIM-2 inhibitor 1, CTSL1 counter-1 -2 and PfM18AAP inh-1 -1.
`O=C(O)c1cccc(CN2C(=O)c3ccccc3C2=O)c1` gave IMP-1 inh -3, VIM-2 inhibitor 0, CTSL1 counter-1 -2 and PfM18AAP inh-1 -9.
`O=C(NC(=S)NNC(=O)c1ccccc1O)c1cccs1` gave IMP-1 inh -2, VIM-2 inhibitor 5, CTSL1 counter-1 1, PfM18AAP inh-1 44*, PfM18AAP inh-2 3 and CTSL1 counter-2 -2.
`Cc1cccc(Nc2nc3c(s2)CCCC3)c1` gave IMP-1 inh -1, VIM-2 inhibitor -4, CTSL1 counter-1 1, PfM18AAP inh-1 32*, PfM18AAP inh-2 -9 and CTSL1 counter-2 -1.
Screening O=C(NCCc1ccccc1)c1ccc(Cl)cc1[N+](=O)[O-] returned IMP-1 inh -1, VIM-2 inhibitor 0 and PfM18AAP inh-1 -2.
